Usually MIC stands for the lowest concentration found to suppress growth. Usually IC50 stands for the concentration that gives 50% inhibition.

The values below come from ChEMBL document CHEMBL4400513, “Aurone derivatives as promising antibacterial agents against resistant Gram-positive pathogens” (Eur J Med Chem, 2019).

Data set [1] deals with Candida albicans. The experiment in a line: Fungicidal activity against Candida albicans. The data set is classed as functional, organism-based. In outline: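 C. albicans in RPMI buffered with 0.165 M MOPS (pH 7.0). Two-fold serial dilutions from 0 to 500 µM, 0.2% DMSO final. Plates incubated at 35 °C for 24 h; OD600 read, MIC taken as the lowest concentration with no visible growth. Fungicidal concentration defined by ≤1 colony after streaking 10 µL of no-growth wells on agar. n = 3.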

In data set [2] the test system is Vibrio alginolyticus. The experiment in a line: Antimicrobial activity against Vibrio alginolyticus after 18 to 24 hrs in aerobic condition by two-fold serial dilutions method. The data set is classed as functional. A digest of the protocol:
(§1)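 Colonies grown overnight (~16 h) in Mueller-Hinton broth at 37 °C, 200 rpm, diluted 1/100 and grown to log phase (OD600 ~0.6), then diluted to ~10^5 bacteria/mL. Exposed to 0 to 500 µM in 1:2 series (0.2% DMSO final control), aerobic, 37 °C, 18–24 h. OD600 read; MIC = lowest concentration without visible growth; n = 3.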

Data set [3] concerns Salmonella enterica. Description: Bactericidal activity against Salmonella enterica in aerobic condition. The data set is classed as functional, organism-based. In outline: (§2)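 MH broth; log-phase bacteria (OD600 ~0.6) diluted to ~10^5 bacteria/mL and exposed to two-fold serial dilutions (0–500 µM; 0.2% DMSO final as vehicle control) at 37 °C, aerobic, 18–24 h. MIC is the lowest concentration preventing visible growth (OD600). MBC is found by streaking 10 µL from no-growth wells onto agar; the MBC is the concentration where ≤1 colony grew. n = 3.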

For data set [4], the system named is Klebsiella pneumoniae. Description: Antimicrobial activity against Klebsiella pneumoniae after 18 to 24 hrs in aerobic condition by two-fold serial dilutions method. It is filed as functional. In outline: as §1
Data set [5] relates to Lactococcus lactis. Description: Antimicrobial activity against Lactococcus lactis after 18 to 24 hrs in aerobic condition by two-fold serial dilutions method. It is filed as functional. A digest of the protocol:
as §1

Data set [6] relates to Shigella flexneri. Description: Antimicrobial activity against Shigella flexneri after 18 to 24 hrs in aerobic condition by two-fold serial dilutions method. It is filed as functional. In outline:
as §1

Data set [7] has as its system Mycolicibacterium smegmatis. Description: Antimicrobial activity against Mycobacterium smegmatis after 18 to 24 hrs in anaerobic condition by two-fold serial dilutions method. The data set is classed as functional.
Data set [8] has as its system Escherichia coli. Description: Bactericidal activity against Escherichia coli in aerobic condition. The data set is classed as functional, organism-based. A digest of the protocol:
(§3)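 From the MIC plates, 10 µL from each well without growth was streaked onto agar suited to the organism and incubated under that organism's growth conditions. Colonies were then counted; MBC = lowest concentration allowing ≤1 colony, i.e. killing 99.9% of bacteria.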

For data set [9], the system named is Fusarium oxysporum. Description: Fungicidal activity against Fusarium oxysporum. The data set is classed as functional, organism-based. In outline:
(§4)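 Filamentous fungi grown on potato dextrose agar and tested in RPMI medium with two-fold serial dilutions (0–500 µM, 0.2% DMSO final). Plates held at room temperature for 2 to 5 days, then OD600 read; MIC taken as the lowest concentration with no visible growth. The fungicidal endpoint is ≤1 colony after streaking 10 µL of no-growth wells on agar. n = 3.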

Data set [10] deals with Clostridium perfringens. Description: Induction of cell membrane permeability in Clostridium perfringens assessed as membrane integrity after 240 mins in anaerobic condition by propidium iodide staining-based assay relative to control. It is filed as functional. A digest of the protocol:
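Log-phase bacteria resuspended in PBS at about 10^9/mL with propidium iodide 60 µM final, mixed 1:1 with two-fold serial dilutions of compound. Fluorescence (ex 530/em 590 nm) recorded over 240 min at 37 °C anaerobically. Normalised to CTAB 300 µM or nisin at 5× MIC (100% permeabilization); DMSO as vehicle. Triplicate.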

The subject of data set [11] is Fusarium verticillioides. The experiment in a line: Fungicidal activity against Fusarium verticillioides. The data set is classed as functional, organism-based. In outline:
as §4

Data set [12] relates to Helicobacter pylori. Description: Antimicrobial activity against Helicobacter pylori after 18 to 24 hrs in anaerobic condition by two-fold serial dilutions method. The data set is classed as functional. A digest of the protocol: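 Mueller-Hinton broth preculture grown to log phase (OD600 ~0.6), diluted to ~10^5 bacteria/mL. Serial 1:2 dilutions 0 to 500 µM, 0.2% DMSO final control. Incubated at 37 °C for 18–24 h under anaerobic conditions from a gas-pack system; OD600 read; MIC = lowest concentration without visible growth; triplicate.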

For data set [13], the system named is Vibrio alginolyticus. Description: Bactericidal activity against Vibrio alginolyticus in aerobic condition. It is filed as functional, organism-based. A digest of the protocol: as §2
Data set [14] has as its system Lactococcus lactis. The experiment in a line: Bactericidal activity against Lactococcus lactis in aerobic condition. The data set is classed as functional, organism-based. A digest of the protocol: as §3
In data set [15] the test system is Mycolicibacterium smegmatis. The experiment in a line: Bactericidal activity against Mycobacterium smegmatis in anaerobic condition. The data set is classed as functional, organism-based. In outline: as §3
Data set [16] deals with IMR-90. The experiment in a line: Cytotoxicity against human IMR90 cells assessed as reduction in cell viability after 48 hrs by Resazurin dye-based assay. The note with it: for IC50: Homo sapiens, IMR-90, 48 h; for Activity: human, imr-90, 48 h. In outline: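 Normal human lung epithelial (BEAS-2B) and lung fibroblast (IMR-90) cells were grown in DMEM with 10% FCS. Cells were seeded at ~10^4/well, grown to confluence (48–72 h), then exposed to increasing concentrations for 48 h at 37 °C, 5% CO2, with 0.2% DMSO as control. Resazurin was added for 4 h and fluorescence read at 530/590 nm. Viability was normalized to DMSO wells and IC50 calculated.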

Data set [17] can be described thus: Therapeutic index, ratio of IC50 for human IMR90 cells to MIC for Clostridium perfringens. It is filed as toxicity. The following applies: read-out: TI. A digest of the protocol:
(§5)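 IC50 measured on confluent normal human BEAS-2B or IMR-90 cells (DMEM, 10% FCS) after 48 h exposure with DMSO 0.2% as control. Resazurin read after 4 h (ex 530/em 590 nm), normalised to DMSO-treated cells. Index obtained by comparing this IC50 with the bacterial MIC.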

Data set [18] deals with Pseudomonas aeruginosa. The experiment in a line: Bactericidal activity against Pseudomonas aeruginosa in aerobic condition. The data set is classed as functional, organism-based. In outline: as §2
A short description of data set [19]: Therapeutic index, ratio of IC50 for human BEAS2B cells to MIC for methicillin-resistant Staphylococcus aureus. The data set is classed as toxicity. The following applies: read-out: TI. A digest of the protocol:
as §5

Converted amounts (≈) assume the structure as drawn. The source made the active and inactive calls. The calls are words filed in the database; no cut-off is given here.

With `O=C1/C(=C/c2ccccc2)Oc2cc(O)cc(O)c21`, the result in [1], in data set [3], in data set [8], in [9], in data set [11] and in data set [13] was Active. Further, the outcome in data set [14], in [15] and in data set [18] was Active. Moreover, the MIC was 31.2 µM (≈ 7.95 µg/mL) in data set [2]; > 500 µM in data set [4]; 15.6 µM (≈ 3.97 µg/mL) in [5]; > 500 µM in [6]; > 500 µM in data set [7]; 15.6 µM (≈ 3.97 µg/mL) in data set [12]. Further, in [10], the result was inactive. The IC50 in [16] stood at 250 µM. Moreover, in data set [16], the Activity entry is “Dose-dependent effect”. Further, in data set [17], the selectivity ratio was 32.
`O=C1/C(=C/c2ccc(F)cc2)Oc2cc(O)cc(O)c21`: the outcome in data set [1], in data set [3], in data set [8], in data set [9], in data set [11] and in [13] was Active. Also, the outcome in data set [14], in data set [15] and in data set [18] was Active. Also, the MIC in [2] was 125 µM (≈ 34 µg/mL); in data set [4] it was > 500 µM; in [5] it was 15.6 µM (≈ 4.25 µg/mL); in [6] it was > 500 µM; in data set [7] it was > 500 µM; in data set [12], > 500 µM. In data set [19], the selectivity ratio was found to be 76. Further, the outcome in [10] was inactive. Besides, the 50% inhibitory concentration (IC50) in [16] is 620 µM. Moreover, the Activity entry in data set [16] is “Dose-dependent effect”.
As for `COc1cc(/C=C2\Oc3cc(O)cc(O)c3C2=O)ccc1OCc1ccccc1`, the result in data set [1], in data set [3], in data set [8], in data set [9], in [11] and in data set [13] was Active. Further, the outcome in data set [14], in data set [15] and in data set [18] was Active. In addition, the MIC in [2] was 3.9 µM (≈ 1.52 µg/mL); in [4], > 500 µM; in data set [5] it was 31.2 µM (≈ 12.2 µg/mL); in data set [6], > 500 µM; in data set [7] it was > 500 µM; in [12], 15.6 µM (≈ 6.09 µg/mL). The Activity in data set [10] is 30%; in data set [16], “Dose-dependent effect”. The IC50 in data set [16] is 340 µM.
